Columns and labels:
[1] = target: Muscarinic acetylcholine receptor; test: In vitro ability to displace [3H]oxotremorine-M (OXO-M) from rat cerebral cortex muscarinic receptor.; type: tissue-based
[2] = target: Muscarinic acetylcholine receptor; test: In vitro displacement of [3H]quinuclidinyl benzilate (QNB) from rat cerebral cortex muscarinic receptor.; type: tissue-based
[3] = target: Muscarinic acetylcholine receptor (Rattus norvegicus) (UniProt P08482+P08483+P08485+P08911+P10980); test: Ratio of Compound (IC50(nM) of QNB/ IC50(nM) of OXO-M); type: protein assay
[4] = target: Muscarinic acetylcholine receptor; test: In vitro ability to displace [3H]quinuclidinyl benzilate (QNB) from rat cerebral cortex muscarinic acetylcholine receptor; type: tissue-based
How it was run: (§1)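 Washed Hooded Lister rat cerebral cortex membranes (50 mM Tris pH 7.7), diluted from stored stock, incubated with test compound and 0.27 nM [3H]QNB at 37 °C for 30 min. GF/B filtration, ice-cold buffer washes, scintillation counting. Nonspecific binding typically 25% of total. Seven concentrations; geometric mean of separate experiments; IC50 (nM).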

[5] = target: Muscarinic acetylcholine receptor; test: In vitro ability to displace [3H]oxotremorine-M (OXO-M) from rat cerebral cortex muscarinic acetylcholine receptor; type: tissue-based
How it was run: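 Hooded Lister rat cerebral cortex homogenised in ice-cold 50 mM Tris pH 7.7 (at 25 °C), washed by repeated 25000g spins, stored at -20 °C. Incubation buffer with 2 mM MgCl2; 37 °C, 30 min; filtered on GF/B filters presoaked in 0.05% polyethylenamine; scintillation counting. Seven concentrations; geometric mean of at least two separate experiments; IC50 (nM).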

[6] = target: Muscarinic acetylcholine receptor; test: In vitro ability to displace [3H]oxotremorine-M (OXO-M) from rat cerebral cortex Muscarinic acetylcholine receptor; type: tissue-based
[7] = target: Muscarinic acetylcholine receptor; test: In vitro ability to displace [3H]quinuclidinyl benzilate (QNB) from rat cerebral cortex Muscarinic acetylcholine receptor; type: tissue-based
[8] = target: Muscarinic acetylcholine receptor; test: In vitro ability to displace [3H]quinuclidinyl benzilate (QNB) from rat cerebral cortexMuscarinic acetylcholine receptor; type: tissue-based, Cerebral cortex; how it was run: as §1

c1ncn([C@H]2CN3CC[C@H]2C3)n1
IC50 [1]: 79 nM | IC50 [2]: 38200 nM

Cn1ncc(C23CCCN(CC2)C3)n1 (stereo unspecified)
IC50 [1]: 14 nM | IC50 [2]: 3100 nM

Nc1nnn([C@H]2CN3CC[C@H]2C3)n1
IC50 [1]: 2.6 nM | IC50 [2]: 4360 nM

Cn1nnc(C23CCCN(CC2)C3)n1 (stereo unspecified)
IC50 [1]: 100 nM | IC50 [2]: 5700 nM

O=C1CCCN1CC#CCN1CCCC1
Ratio [3]: 190

Brc1nnn([C@H]2CN3CC[C@H]2C3)n1
IC50 [4]: 822 nM | IC50 [5]: 7.4 nM | Ratio [3]: 111

Cn1ncc([C@H]2CN3CC[C@H]2C3)n1
IC50 [1]: 5.4 nM | IC50 [2]: 2800 nM

Nc1ncn(C23CCCN(CC2)C3)n1 (stereo unspecified)
IC50 [1]: 13 nM | IC50 [2]: 3900 nM

O=[N+]([O-])c1ncn([C@H]2CN3CC[C@H]2C3)n1
IC50 [1]: 4100 nM | IC50 [2]: 35600 nM

Nc1nnn(C2CN3CCC2CC3)n1 (stereo unspecified)
IC50 [1]: 38 nM | IC50 [2]: 4400 nM

Nc1nnn(C23CCCN(CC2)C3)n1 (stereo unspecified)
IC50 [1]: 5.9 nM | IC50 [2]: 2670 nM

Clc1nnn([C@H]2CN3CC[C@H]2C3)n1
IC50 [4]: 630 nM | IC50 [5]: 7.6 nM | Ratio [3]: 83

Cc1ncn(C23CCCN(CC2)C3)n1 (stereo unspecified)
IC50 [1]: 12 nM | IC50 [2]: 2100 nM

Cn1ncc(C23CCN(CC2)C3)n1
IC50 [1]: 35 nM | IC50 [2]: 14400 nM

Cc1nnn(C2CN3CCC2CC3)n1 (stereo unspecified)
IC50 [1]: 31 nM

Clc1nnn(C2CN3CCC2CC3)n1 (stereo unspecified)
IC50 [4]: 578 nM | IC50 [5]: 27 nM | Ratio [3]: 21

Cn1nnc(C23CCN(CC2)C3)n1
IC50 [1]: 250 nM | IC50 [2]: 46700 nM

Cc1nnn([C@H]2CN3CC[C@H]2C3)n1
IC50 [1]: 4.2 nM | IC50 [2]: 1900 nM

c1nnn(C23CCCN(CC2)C3)n1 (stereo unspecified)
IC50 [1]: 19 nM | IC50 [2]: 7200 nM

c1ncn(C23CCN(CC2)C3)n1
IC50 [1]: 79 nM | IC50 [2]: 39900 nM

Cn1nnc([C@H]2CN3CC[C@H]2C3)n1
IC50 [1]: 11 nM | IC50 [2]: 2900 nM

Nc1ncn([C@H]2CN3CC[C@H]2C3)n1
IC50 [1]: 18 nM | IC50 [2]: 3600 nM

Cc1ncn(C23CCN(CC2)C3)n1
IC50 [1]: 86 nM | IC50 [2]: 14900 nM

Cc1ncn([C@H]2CN3CC[C@H]2C3)n1
IC50 [1]: 17 nM | IC50 [2]: 4300 nM

Brc1nnn(C2CN3CCC2CC3)n1 (stereo unspecified)
IC50 [4]: 488 nM | IC50 [5]: 20 nM | Ratio [3]: 25

Cn1nnc([C@@H]2CN3CC[C@H]2C3)n1
IC50 [1]: 325 nM | IC50 [2]: 30600 nM

Brc1ncn([C@H]2CN3CC[C@H]2C3)n1
IC50 [6]: 31 nM | IC50 [7]: 3040 nM

c1ncn(C23CCCN(CC2)C3)n1 (stereo unspecified)
IC50 [1]: 12 nM | IC50 [2]: 3600 nM

Cc1nnn(C23CCCN(CC2)C3)n1 (stereo unspecified)
IC50 [1]: 14 nM | IC50 [2]: 1925 nM

Ic1nnn(C2CN3CCC2CC3)n1 (stereo unspecified)
IC50 [4]: 216 nM | IC50 [5]: 43 nM | Ratio [3]: 5

c1nnn([C@H]2CN3CC[C@H]2C3)n1
IC50 [1]: 30 nM | IC50 [2]: 14300 nM

OC(c1ccccc1)(c1ccccc1)c1nnn(C2CN3CCC2CC3)n1 (stereo unspecified)
IC50 [1]: 3.6 nM | IC50 [2]: 2.8 nM

Clc1ncn([C@H]2CN3CC[C@H]2C3)n1
IC50 [6]: 14 nM | IC50 [8]: 1290 nM

Ic1nnn([C@H]2CN3CC[C@H]2C3)n1
IC50 [4]: 372 nM | IC50 [5]: 48 nM | Ratio [3]: 8

Brc1nnn(C23CCCN(CC2)C3)n1 (stereo unspecified)
IC50 [6]: 5.5 nM | IC50 [7]: 279 nM

Cn1ncc([C@@H]2CN3CC[C@H]2C3)n1
IC50 [1]: 16 nM | IC50 [2]: 13500 nM

N#Cc1nnn(C2CN3CCC2CC3)n1 (stereo unspecified)
IC50 [1]: 1400 nM | IC50 [2]: 5200 nM

Clc1nnn(C23CCCN(CC2)C3)n1 (stereo unspecified)
IC50 [4]: 332 nM | IC50 [5]: 3.5 nM | Ratio [3]: 95
